One series concerns Norwalk virus. Nature of the series: Antiviral activity against Norwalk virus infected in human HG23 cells assessed as inhibition of viral replication after 24 hrs by qRT-PCR. The series is classed as functional. As to conditions: HG23, 24 h, read-out: ED50 (the source's name). In short, it runs like this:
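HG23 cells (Norwalk virus replicon-bearing), one day old at 80–90% confluence, exposed to graded compound levels from 0 (mock-DMSO) to 10 µM. NV genome quantified by qRT-PCR; ED50 for genome levels taken at 24 h post-treatment. Values averaged over at least two independent experiments, mean ± standard deviation.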
A general note: Quantitative PCR measures a nucleic acid by following its amplification.

A short description of series [1]: Cytotoxicity against human HG23 cells after 48 hrs. The series is classed as cell-based. The conditions noted are these: read-out: TD50. In short, it runs like this: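 Replicon-harboring HG23 cells exposed to graded compound levels from 0 (mock-DMSO) to 320 µM for 48 h. Viability read with a commercial cell cytotoxicity assay kit, and the median toxic dose (TD50) was calculated from it.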

Consider `CCCCc1ccc(CN2CCNS2(=O)=O)cc1`, for which the EC50 in the series on Norwalk virus is greater than 10 µM.
For the compound `O=S1(=O)N(CCN2CCOCC2)CCN1Cc1cccc(Oc2ccccc2)c1`, in series [1], the CC50 at 48 h stood at 49 µM.
For the compound `O=S1(=O)NCCN1Cc1cccc(Oc2ccccc2)c1`, the CC50 at 48 h in series [1] was determined as 50 µM. For the same compound, the EC50 in the series with Norwalk virus was determined as 4.1 µM.
The corresponding values for `O=S1(=O)NCCN1Cc1cccc(Oc2ccc(F)cc2)c1` are 98 µM and greater than 10 µM.
The corresponding values for `O=S1(=O)NCCN1Cc1cccc(OCc2ccccc2)c1` are 18 µM and 5.2 µM.
For `O=S1(=O)NCCN1Cc1cccc(O)c1`, in the series on Norwalk virus, the EC50 is greater than 10 µM.
With `O=S1(=O)NCCN1Cc1ccc(Oc2ccccc2)cc1`, the CC50 at 48 h in series [1] amounted to 57 µM. Moreover, in the series with Norwalk virus, the EC50 is 5.8 µM.
Taken in the same sequence, the figures for `CCCOc1ccc(CN2CCNS2(=O)=O)cc1` were 96 µM and 5.2 µM.
Taken in the same sequence, the figures for `O=S1(=O)NCCN1Cc1ccc(OCc2ccccc2)cc1` were 159 µM and 9.8 µM.
With `CCOc1ccc(CN2CCNS2(=O)=O)cc1`, the EC50 in the series on Norwalk virus is greater than 10 µM.
On the same count and under the same terms, in the case of `CC(C)Oc1ccc(CN2CCNS2(=O)=O)cc1` it was greater than 10 µM; in that of `CCCCOc1ccc(CN2CCNS2(=O)=O)cc1`, 9.5 µM; in that of `CCCc1ccc(CN2CCNS2(=O)=O)cc1`, greater than 10 µM.
Still for that read-out and setting: in the case of `CC(C)Cc1ccc(CN2CCNS2(=O)=O)cc1` it was 9.7 µM; in that of `CSc1ccc(CN2CCNS2(=O)=O)cc1`, greater than 10 µM.
Still for that read-out and setting: with `O=S1(=O)NCCN1Cc1ccc(OC(F)(F)F)cc1` the figure was greater than 10 µM; with `O=S1(=O)NCCN1Cc1cccc(OC(F)(F)F)c1`, greater than 10 µM; with `O=S1(=O)NCCN1Cc1cccc(Cl)c1`, greater than 10 µM.
With `COc1cccc(CN2CCNS2(=O)=O)c1`, the EC50 in the series with Norwalk virus is greater than 10 µM.
Same read-out and setting: with `COc1ccc(CN2CCNS2(=O)=O)cc1` the figure was greater than 10 µM; with `O=S1(=O)NCCN1Cc1ccc(Cl)cc1`, greater than 10 µM.
Still for that read-out and setting: in the case of `CC(C)(C)OC(=O)N1CCN(Cc2cn(Cc3ccccc3)nn2)S1(=O)=O` it was greater than 10 µM; in that of `COc1ccc(Cn2cc(CN3CCN(C(=O)OC(C)(C)C)S3(=O)=O)nn2)cc1`, 9.8 µM.
On the same count and under the same terms, with `O=S1(=O)NCCN1Cc1cn(Cc2ccccc2)nn1` the figure was greater than 10 µM; with `COc1ccc(Cn2cc(CN3CCNS3(=O)=O)nn2)cc1`, greater than 10 µM; with `O=S1(=O)NCCN1CC1CCCN(Cc2ccccc2)C1` (configuration not stated), greater than 10 µM.
Consider `COC(=O)CN1CCN(Cc2cccc(Oc3ccccc3)c2)S1(=O)=O`, for which the EC50 with Norwalk virus is greater than 10 µM.
The same measure, in the same setting: in the case of `COC(=O)CCN1CCN(Cc2cccc(Oc3ccccc3)c2)S1(=O)=O` it was greater than 10 µM; in that of `COC(=O)CCCN1CCN(Cc2cccc(Oc3ccccc3)c2)S1(=O)=O`, greater than 10 µM.
For `COC(=O)CCCCN1CCN(Cc2cccc(Oc3ccccc3)c2)S1(=O)=O`, in series [1], the CC50 at 48 h stood at 46 µM. The EC50 in the series on Norwalk virus was determined as 9.7 µM.
With `COC(=O)CCCCCCN1CCN(Cc2cccc(Oc3ccccc3)c2)S1(=O)=O`, the EC50 with Norwalk virus was greater than 10 µM.
Turning to `COC(=O)c1ccc(CN2CCN(Cc3cccc(Oc4ccccc4)c3)S2(=O)=O)cc1`, the EC50 in the series with Norwalk virus is greater than 10 µM.
With `O=C(O)CN1CCN(Cc2cccc(Oc3ccccc3)c2)S1(=O)=O`, in series [1], the CC50 at 48 h is 48 µM. In addition, the EC50 with Norwalk virus came out at 7.8 µM.
For `O=C(O)CCN1CCN(Cc2cccc(Oc3ccccc3)c2)S1(=O)=O`, the EC50 with Norwalk virus was greater than 10 µM.
For the compound `O=C(O)CCCN1CCN(Cc2cccc(Oc3ccccc3)c2)S1(=O)=O`, the EC50 in the series on Norwalk virus was greater than 10 µM.
Regarding `O=C(O)CCCCN1CCN(Cc2cccc(Oc3ccccc3)c2)S1(=O)=O`, the CC50 at 48 h in series [1] worked out at 100 µM. Besides, in the series with Norwalk virus, the EC50 was 6.1 µM.
`O=C(O)CCCCCCN1CCN(Cc2cccc(Oc3ccccc3)c2)S1(=O)=O`: the EC50 in the series with Norwalk virus is greater than 10 µM.
`O=C(O)c1ccc(CN2CCN(Cc3cccc(Oc4ccccc4)c3)S2(=O)=O)cc1`: the EC50 in the series with Norwalk virus is greater than 10 µM.
Same read-out and setting: in the case of `CN1CCN(Cc2cccc(Oc3ccccc3)c2)S1(=O)=O` it was greater than 10 µM; in that of `CCN1CCN(Cc2cccc(Oc3ccccc3)c2)S1(=O)=O`, greater than 10 µM.
The same measure, in the same setting: in the case of `N#CCN1CCN(Cc2cccc(Oc3ccccc3)c2)S1(=O)=O` it was greater than 10 µM; in that of `O=S1(=O)N(Cc2ccccc2)CCN1Cc1cccc(Oc2ccccc2)c1`, greater than 10 µM.
`O=S1(=O)N(Cc2ccc(F)cc2)CCN1Cc1cccc(Oc2ccccc2)c1`: the EC50 with Norwalk virus is greater than 10 µM.
Take `O=S1(=O)N(Cc2cccnc2)CCN1Cc1cccc(Oc2ccccc2)c1`: in series [1], the CC50 at 48 h was 53 µM. In the series on Norwalk virus, the EC50 is 8.1 µM.
For the compound `NC(=O)CN1CCN(Cc2cccc(Oc3ccccc3)c2)S1(=O)=O`, in the series on Norwalk virus, the EC50 is greater than 10 µM.
Consider `O=S1(=O)N(CCN2CCCCC2)CCN1Cc1cccc(Oc2ccccc2)c1`, for which, in series [1], the CC50 at 48 h is 9.8 µM. For the same compound, the EC50 in the series on Norwalk virus amounted to 4.3 µM.

The values above are taken from ChEMBL document CHEMBL1833900, “Potent inhibition of Norwalk virus by cyclic sulfamide derivatives” (Bioorg Med Chem, 2011).
